MIC data for ten molecules are collected here from ChEMBL document CHEMBL1152473, “Synthesis, characterization and antibacterial activity of some triazole Mannich bases carrying diphenylsulfone moieties” (2009).

Converted amounts (≈) assume the structure as drawn. The source made the active and inactive calls. No cut-off for these calls is given here.

For one assay, the system named is Enterococcus faecalis. Description: Antibacterial activity against Enterococcus faecalis ATCC 19433 after 18 to 24 hrs by liquid broth method. The class given is functional.
Conditions: not given
In a few lines: (§1)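 Serial two-fold dilution in liquid broth in 96-well plates. Compounds were added from DMSO stock solutions to give final levels of 1024, 512, 256, 128, 64, 32, 16, 8, 4 and 2 (unit as printed unclear). Plates were incubated at 37 °C for 18–24 h.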
Consider `O=[N+]([O-])c1cccc(/C=N/n2c(-c3ccc(S(=O)(=O)c4ccccc4)cc3)nn(CN3CCOCC3)c2=S)c1`, for which the MIC (in general, the lowest concentration that inhibits growth of the organism) worked out at 1020 µg/mL (≈ 1810 µM).
Same read-out and setting: with `O=S(=O)(c1ccccc1)c1ccc(-c2nn(CN3CCOCC3)c(=S)n2/N=C/c2ccco2)cc1` the figure was 512 µg/mL (≈ 1000 µM); with `CCCn1c(S)nnc1-c1ccc(S(=O)(=O)c2ccc(Cl)cc2)cc1`, greater than 1020 µg/mL.
Same read-out and setting: then `CN(C)c1ccc(/C=N/n2c(-c3ccc(S(=O)(=O)c4ccccc4)cc3)n[nH]c2=S)cc1`, with “inactive”; and `O=S(=O)(c1ccc(Cl)cc1)c1ccc(-c2n[nH]c(=S)n2/N=C/c2ccccc2)cc1`, with “inactive”; and `O=C(N[C@H](CO)[C@H](O)c1ccc([N+](=O)[O-])cc1)C(Cl)Cl` [CHLORAMPHENICOL], with 64 µg/mL (≈ 198 µM).
Consider `CCCn1c(-c2ccc(S(=O)(=O)c3ccc(Br)cc3)cc2)nn(CN2CCOCC2)c1=S`, for which the MIC was 512 µg/mL (≈ 953 µM).
Still for that read-out and setting: with `CCCn1c(-c2ccc(S(=O)(=O)c3ccccc3)cc2)nn(CN2CCOCC2)c1=S` the figure was 1020 µg/mL (≈ 2230 µM).
The same measure, in the same setting: with `CN(C)c1ccc(/C=N/n2c(-c3ccc(S(=O)(=O)c4ccccc4)cc3)nn(CN3CCOCC3)c2=S)cc1` the figure was greater than 1020 µg/mL; with `O=[N+]([O-])c1cccc(/C=N/n2c(-c3ccc(S(=O)(=O)c4ccccc4)cc3)n[nH]c2=S)c1`, “inactive”.

In the next assay the test system is Staphylococcus aureus. Description: Antibacterial activity against Staphylococcus aureus ATCC 12600 after 18 to 24 hrs by liquid broth method. The class given is functional.
Conditions: not given
Put shortly: as §1
In turn, `O=[N+]([O-])c1cccc(/C=N/n2c(-c3ccc(S(=O)(=O)c4ccccc4)cc3)nn(CN3CCOCC3)c2=S)c1` returned an MIC of 512 µg/mL (≈ 907 µM).
Still for that read-out and setting: then `O=S(=O)(c1ccccc1)c1ccc(-c2nn(CN3CCOCC3)c(=S)n2/N=C/c2ccco2)cc1`, with 512 µg/mL (≈ 1000 µM); and `CCCn1c(S)nnc1-c1ccc(S(=O)(=O)c2ccc(Cl)cc2)cc1`, with 512 µg/mL (≈ 1300 µM).
On the same count and under the same terms, then `CN(C)c1ccc(/C=N/n2c(-c3ccc(S(=O)(=O)c4ccccc4)cc3)n[nH]c2=S)cc1`, with 1020 µg/mL (≈ 2210 µM); and `O=S(=O)(c1ccc(Cl)cc1)c1ccc(-c2n[nH]c(=S)n2/N=C/c2ccccc2)cc1`, with 1020 µg/mL (≈ 2250 µM).
Same read-out and setting: then `O=C(N[C@H](CO)[C@H](O)c1ccc([N+](=O)[O-])cc1)C(Cl)Cl` [CHLORAMPHENICOL], with 64 µg/mL (≈ 198 µM).
As for `CCCn1c(-c2ccc(S(=O)(=O)c3ccc(Br)cc3)cc2)nn(CN2CCOCC2)c1=S`, the MIC result was “inactive”.
The same measure, in the same setting: then `CCCn1c(-c2ccc(S(=O)(=O)c3ccccc3)cc2)nn(CN2CCOCC2)c1=S`, with “inactive”; and `CN(C)c1ccc(/C=N/n2c(-c3ccc(S(=O)(=O)c4ccccc4)cc3)nn(CN3CCOCC3)c2=S)cc1`, with 1020 µg/mL (≈ 1820 µM); and `O=[N+]([O-])c1cccc(/C=N/n2c(-c3ccc(S(=O)(=O)c4ccccc4)cc3)n[nH]c2=S)c1`, with 256 µg/mL (≈ 550 µM).

Another assay has as its system Staphylococcus epidermidis. Description: Antibacterial activity against Staphylococcus epidermidis ATCC 14990 after 18 to 24 hrs by liquid broth method.
Conditions: not given
Type of assay: functional. Put shortly:
as §1
Take `O=[N+]([O-])c1cccc(/C=N/n2c(-c3ccc(S(=O)(=O)c4ccccc4)cc3)nn(CN3CCOCC3)c2=S)c1`: the MIC result was “inactive”.
`O=S(=O)(c1ccccc1)c1ccc(-c2nn(CN3CCOCC3)c(=S)n2/N=C/c2ccco2)cc1`: the MIC entry is “inactive”.
On the same count and under the same terms, with `CCCn1c(S)nnc1-c1ccc(S(=O)(=O)c2ccc(Cl)cc2)cc1` the entry was “inactive”; with `CN(C)c1ccc(/C=N/n2c(-c3ccc(S(=O)(=O)c4ccccc4)cc3)n[nH]c2=S)cc1`, “inactive”.
Same read-out and setting: with `O=S(=O)(c1ccc(Cl)cc1)c1ccc(-c2n[nH]c(=S)n2/N=C/c2ccccc2)cc1` the figure was 1020 µg/mL (≈ 2250 µM); with `O=C(N[C@H](CO)[C@H](O)c1ccc([N+](=O)[O-])cc1)C(Cl)Cl` [CHLORAMPHENICOL], 64 µg/mL (≈ 198 µM).
Same read-out and setting: then `CCCn1c(-c2ccc(S(=O)(=O)c3ccc(Br)cc3)cc2)nn(CN2CCOCC2)c1=S`, with “inactive”; and `CCCn1c(-c2ccc(S(=O)(=O)c3ccccc3)cc2)nn(CN2CCOCC2)c1=S`, with greater than 1020 µg/mL; and `CN(C)c1ccc(/C=N/n2c(-c3ccc(S(=O)(=O)c4ccccc4)cc3)nn(CN3CCOCC3)c2=S)cc1`, with “inactive”.
Regarding `O=[N+]([O-])c1cccc(/C=N/n2c(-c3ccc(S(=O)(=O)c4ccccc4)cc3)n[nH]c2=S)c1`, the MIC result was “inactive”.

For another assay, the system named is Bacillus subtilis. Description: Antibacterial activity against Bacillus subtilis ATCC 6633 after 18 to 24 hrs by liquid broth method. Type of assay: functional.
Conditions: not given
Put shortly: as §1
The molecule `O=[N+]([O-])c1cccc(/C=N/n2c(-c3ccc(S(=O)(=O)c4ccccc4)cc3)nn(CN3CCOCC3)c2=S)c1` showed an MIC of 1020 µg/mL (≈ 1810 µM).
Same read-out and setting: then `O=S(=O)(c1ccccc1)c1ccc(-c2nn(CN3CCOCC3)c(=S)n2/N=C/c2ccco2)cc1`, with 1020 µg/mL (≈ 2010 µM); and `CCCn1c(S)nnc1-c1ccc(S(=O)(=O)c2ccc(Cl)cc2)cc1`, with 1020 µg/mL (≈ 2600 µM); and `CN(C)c1ccc(/C=N/n2c(-c3ccc(S(=O)(=O)c4ccccc4)cc3)n[nH]c2=S)cc1`, with 64 µg/mL (≈ 138 µM).
Regarding `O=S(=O)(c1ccc(Cl)cc1)c1ccc(-c2n[nH]c(=S)n2/N=C/c2ccccc2)cc1`, the MIC result was “inactive”.
Molecule `O=C(N[C@H](CO)[C@H](O)c1ccc([N+](=O)[O-])cc1)C(Cl)Cl` [CHLORAMPHENICOL] registered an MIC of 64 µg/mL (≈ 198 µM).
The molecule `CCCn1c(-c2ccc(S(=O)(=O)c3ccc(Br)cc3)cc2)nn(CN2CCOCC2)c1=S` gave an MIC greater than 1020 µg/mL.
Still for that read-out and setting: with `CCCn1c(-c2ccc(S(=O)(=O)c3ccccc3)cc2)nn(CN2CCOCC2)c1=S` the figure was greater than 1020 µg/mL; with `CN(C)c1ccc(/C=N/n2c(-c3ccc(S(=O)(=O)c4ccccc4)cc3)nn(CN3CCOCC3)c2=S)cc1`, 512 µg/mL (≈ 910 µM); with `O=[N+]([O-])c1cccc(/C=N/n2c(-c3ccc(S(=O)(=O)c4ccccc4)cc3)n[nH]c2=S)c1`, 512 µg/mL (≈ 1100 µM).

For a further assay, the system named is Acinetobacter baumannii. The assay can be described thus: Antibacterial activity against Acinetobacter baumannii ATCC 19606 after 18 to 24 hrs by liquid broth method. The class given is functional. To be noted: ATCC 19606 = CIP 70.34 = JCM 6841. Put shortly:
as §1
Molecule `O=[N+]([O-])c1cccc(/C=N/n2c(-c3ccc(S(=O)(=O)c4ccccc4)cc3)nn(CN3CCOCC3)c2=S)c1` displayed an MIC of 512 µg/mL (≈ 907 µM).
The same measure, in the same setting: with `O=S(=O)(c1ccccc1)c1ccc(-c2nn(CN3CCOCC3)c(=S)n2/N=C/c2ccco2)cc1` the figure was 512 µg/mL (≈ 1000 µM); with `CCCn1c(S)nnc1-c1ccc(S(=O)(=O)c2ccc(Cl)cc2)cc1`, greater than 1020 µg/mL.
On the same count and under the same terms, with `CN(C)c1ccc(/C=N/n2c(-c3ccc(S(=O)(=O)c4ccccc4)cc3)n[nH]c2=S)cc1` the figure was 512 µg/mL (≈ 1100 µM).
On the same count and under the same terms, then `O=S(=O)(c1ccc(Cl)cc1)c1ccc(-c2n[nH]c(=S)n2/N=C/c2ccccc2)cc1`, with 512 µg/mL (≈ 1130 µM).
In turn, `O=C(N[C@H](CO)[C@H](O)c1ccc([N+](=O)[O-])cc1)C(Cl)Cl` [CHLORAMPHENICOL] came in with an MIC of 128 µg/mL (≈ 396 µM).
`CCCn1c(-c2ccc(S(=O)(=O)c3ccc(Br)cc3)cc2)nn(CN2CCOCC2)c1=S` registered an MIC greater than 1020 µg/mL.
On the same count and under the same terms, then `CCCn1c(-c2ccc(S(=O)(=O)c3ccccc3)cc2)nn(CN2CCOCC2)c1=S`, with greater than 1020 µg/mL.
On the same count and under the same terms, then `CN(C)c1ccc(/C=N/n2c(-c3ccc(S(=O)(=O)c4ccccc4)cc3)nn(CN3CCOCC3)c2=S)cc1`, with 1020 µg/mL (≈ 1820 µM); and `O=[N+]([O-])c1cccc(/C=N/n2c(-c3ccc(S(=O)(=O)c4ccccc4)cc3)n[nH]c2=S)c1`, with 1020 µg/mL (≈ 2200 µM).

For a further assay, the system named is Citrobacter freundii. The assay can be described thus: Antibacterial activity against Citrobacter freundii ATCC 8090 after 18 to 24 hrs by liquid broth method. The class given is functional.
Conditions: not given
Put shortly: as §1
Turning to `O=[N+]([O-])c1cccc(/C=N/n2c(-c3ccc(S(=O)(=O)c4ccccc4)cc3)nn(CN3CCOCC3)c2=S)c1`, the MIC entry is “inactive”.
The same measure, in the same setting: then `O=S(=O)(c1ccccc1)c1ccc(-c2nn(CN3CCOCC3)c(=S)n2/N=C/c2ccco2)cc1`, with greater than 1020 µg/mL.
Same read-out and setting: then `CCCn1c(S)nnc1-c1ccc(S(=O)(=O)c2ccc(Cl)cc2)cc1`, with 512 µg/mL (≈ 1300 µM); and `CN(C)c1ccc(/C=N/n2c(-c3ccc(S(=O)(=O)c4ccccc4)cc3)n[nH]c2=S)cc1`, with “inactive”; and `O=S(=O)(c1ccc(Cl)cc1)c1ccc(-c2n[nH]c(=S)n2/N=C/c2ccccc2)cc1`, with “inactive”.
On the same count and under the same terms, then `O=C(N[C@H](CO)[C@H](O)c1ccc([N+](=O)[O-])cc1)C(Cl)Cl` [CHLORAMPHENICOL], with 128 µg/mL (≈ 396 µM).
Molecule `CCCn1c(-c2ccc(S(=O)(=O)c3ccc(Br)cc3)cc2)nn(CN2CCOCC2)c1=S` came in with an MIC of 256 µg/mL (≈ 476 µM).
Same read-out and setting: then `CCCn1c(-c2ccc(S(=O)(=O)c3ccccc3)cc2)nn(CN2CCOCC2)c1=S`, with 512 µg/mL (≈ 1120 µM); and `CN(C)c1ccc(/C=N/n2c(-c3ccc(S(=O)(=O)c4ccccc4)cc3)nn(CN3CCOCC3)c2=S)cc1`, with “inactive”; and `O=[N+]([O-])c1cccc(/C=N/n2c(-c3ccc(S(=O)(=O)c4ccccc4)cc3)n[nH]c2=S)c1`, with “inactive”.

The subject of another assay is Pseudomonas aeruginosa. Description: Antibacterial activity against Pseudomonas aeruginosa ATCC 9027 after 18 to 24 hrs by liquid broth method.
Conditions: not given
The class given is functional. Put shortly:
as §1
For `O=[N+]([O-])c1cccc(/C=N/n2c(-c3ccc(S(=O)(=O)c4ccccc4)cc3)nn(CN3CCOCC3)c2=S)c1`, the MIC was found to be 1020 µg/mL (≈ 1810 µM).
`O=S(=O)(c1ccccc1)c1ccc(-c2nn(CN3CCOCC3)c(=S)n2/N=C/c2ccco2)cc1` registered an MIC of 512 µg/mL (≈ 1000 µM).
The same measure, in the same setting: with `CCCn1c(S)nnc1-c1ccc(S(=O)(=O)c2ccc(Cl)cc2)cc1` the entry was “inactive”.
The same measure, in the same setting: then `CN(C)c1ccc(/C=N/n2c(-c3ccc(S(=O)(=O)c4ccccc4)cc3)n[nH]c2=S)cc1`, with greater than 1020 µg/mL; and `O=S(=O)(c1ccc(Cl)cc1)c1ccc(-c2n[nH]c(=S)n2/N=C/c2ccccc2)cc1`, with 512 µg/mL (≈ 1130 µM); and `O=C(N[C@H](CO)[C@H](O)c1ccc([N+](=O)[O-])cc1)C(Cl)Cl` [CHLORAMPHENICOL], with 64 µg/mL (≈ 198 µM).
The same measure, in the same setting: with `CCCn1c(-c2ccc(S(=O)(=O)c3ccc(Br)cc3)cc2)nn(CN2CCOCC2)c1=S` the figure was greater than 1020 µg/mL; with `CCCn1c(-c2ccc(S(=O)(=O)c3ccccc3)cc2)nn(CN2CCOCC2)c1=S`, greater than 1020 µg/mL; with `CN(C)c1ccc(/C=N/n2c(-c3ccc(S(=O)(=O)c4ccccc4)cc3)nn(CN3CCOCC3)c2=S)cc1`, greater than 1020 µg/mL.
The molecule `O=[N+]([O-])c1cccc(/C=N/n2c(-c3ccc(S(=O)(=O)c4ccccc4)cc3)n[nH]c2=S)c1` gave an MIC of 512 µg/mL (≈ 1100 µM).
